IC50 data for 47 compounds are collected here from ChEMBL document CHEMBL1142013, “Tryptamine and homotryptamine-based sulfonamides as potent and selective inhibitors of 15-lipoxygenase” (Bioorg Med Chem Lett, 2005).

Experiment [1] deals with T1, Polyunsaturated fatty acid lipoxygenase ALOX15 (Oryctolagus cuniculus, UniProt P12530).
T1 sequence (P12530 whole entry): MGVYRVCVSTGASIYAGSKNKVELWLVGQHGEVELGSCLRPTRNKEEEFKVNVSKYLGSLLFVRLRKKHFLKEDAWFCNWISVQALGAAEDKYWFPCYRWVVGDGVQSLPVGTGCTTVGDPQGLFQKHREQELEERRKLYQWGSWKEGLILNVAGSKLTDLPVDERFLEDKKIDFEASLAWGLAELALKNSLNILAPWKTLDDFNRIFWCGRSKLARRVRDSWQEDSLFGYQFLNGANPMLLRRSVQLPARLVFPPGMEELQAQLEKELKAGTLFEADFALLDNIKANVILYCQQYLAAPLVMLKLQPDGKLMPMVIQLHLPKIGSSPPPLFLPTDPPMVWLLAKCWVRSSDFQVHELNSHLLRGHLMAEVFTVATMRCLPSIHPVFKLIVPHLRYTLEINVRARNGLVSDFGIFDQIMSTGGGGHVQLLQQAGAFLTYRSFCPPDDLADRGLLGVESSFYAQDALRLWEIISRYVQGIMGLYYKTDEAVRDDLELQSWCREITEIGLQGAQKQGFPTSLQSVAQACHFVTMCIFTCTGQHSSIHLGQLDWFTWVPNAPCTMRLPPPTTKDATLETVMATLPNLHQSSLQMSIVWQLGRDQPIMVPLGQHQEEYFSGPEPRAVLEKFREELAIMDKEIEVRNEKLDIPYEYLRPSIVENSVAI
In words: Inhibitory concentration against rabbit reticulocyte 15-lipoxygenase with substrate arachidonic acid. An outline of the steps:
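Purified rabbit reticulocyte 15-LO, isolated from phenylhydrazine-treated rabbits, with arachidonic acid as the substrate. IC50 comes from a colorimetric read-out in which the 15-HPETE product oxidizes Fe²⁺ under mildly acidic conditions. Many values were also verified by the spectrophotometric diene-formation rate (A₂₃₄).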

Experiment [2] has as its target T1, Polyunsaturated fatty acid lipoxygenase ALOX15. In words: Inhibitory concentration against isolated rabbit reticulocyte 15-lipoxygenase measured in the presence of linoleic acid. An outline of the steps: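 15-LO was purified from reticulocytes of phenylhydrazine-treated rabbits. Linoleic acid was the substrate. In a colorimetric assay, the 13-HPODE product oxidizes Fe²⁺ under mildly acidic conditions, and IC50 is derived from this. Many values were also checked spectrophotometrically by the rate of diene formation (A₂₃₄).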

SMILES strings stand for the structures.

The term IC50 denotes the concentration at which inhibition is half-maximal. Turning to `O=S(=O)(NCCc1c(-c2cc3ccccc3o2)[nH]c2ccccc12)c1ccc(-c2ccncc2)cc1`, the values for the IC50 in experiment [1] and in experiment [2] were 179 nM and 47 nM, respectively.

With `CN(C)c1cccc2c(S(=O)(=O)NCCc3c[nH]c4ccccc34)cccc12`, the half-inhibitory concentration (IC50) in experiment [2] was found to be 3730 nM.

As to `CCCCCc1ccc(S(=O)(=O)NCCc2c[nH]c3ccccc23)cc1`, the IC50 worked out at 1020 nM in experiment [1] and 420 nM in experiment [2].

In the case of `COc1ccc(-c2ccc(S(=O)(=O)NCCc3c[nH]c4ccccc34)cc2)cc1`, the 50% inhibitory concentration (IC50) amounted to 1090 nM in experiment [1] and 1500 nM in experiment [2].

As for `Cc1ccc(-c2ccc(S(=O)(=O)NCCc3c[nH]c4ccccc34)cc2)cc1`, in experiment [1], the IC50 turned out to be 470 nM.

For the compound `CCCCCc1ccc(S(=O)(=O)N(C)CCc2c[nH]c3ccccc23)cc1`, the 50% inhibitory concentration (IC50) in experiment [2] is > 10000 nM.

For `COc1ccc(-c2[nH]c3ccccc3c2CCNS(=O)(=O)c2ccc(C(=O)O)cc2)cc1`, the IC50 in experiment [2] is > 10000 nM.

For the compound `CCCCCc1ccc(S(=O)(=O)NCCc2c(-c3ccc4oc5ccccc5c4c3)[nH]c3ccccc23)cc1`, the half-inhibitory concentration (IC50) in experiment [1] was determined as 71 nM; in experiment [2], 10 nM.

As for `CCCCCc1ccc(S(=O)(=O)NCCc2c[nH]c3cc(C(=O)O)ccc23)cc1`, the concentration for half-maximal inhibition (IC50) is > 30000 nM in experiment [1] and 24000 nM in experiment [2].

`CCCCCc1ccc(S(=O)(=O)NCCc2c(-c3cc(OC)ccc3OC)[nH]c3ccccc23)cc1`: the IC50 in experiment [1] was 132 nM; in experiment [2], 28 nM.

`CCCCCc1ccc(S(=O)(=O)NCCc2c(-c3ccc(OCC)cc3)[nH]c3ccccc23)cc1`: the IC50 in experiment [1] was 39 nM; in experiment [2], 11 nM.

For `CCc1ccc(S(=O)(=O)NCCc2c[nH]c3ccccc23)cc1`, the 50% inhibitory concentration (IC50) in experiment [1] and in experiment [2] was > 10000 nM each time.

Consider `COc1ccc(NC(=O)c2ccc(S(=O)(=O)NCCc3c(-c4cc5ccccc5o4)[nH]c4ccccc34)cc2)cc1`, for which the results for the half-maximal inhibitory concentration (IC50) in experiment [1] and in experiment [2] were 26 nM and 11 nM, respectively.

Compound `CCCCCc1ccc(S(=O)(=O)NCCc2c[nH]c3ccc(F)cc23)cc1` yielded an IC50 in experiment [1] of 6300 nM.

In the case of `CCCc1ccc(S(=O)(=O)NCCc2c[nH]c3ccccc23)cc1`, the IC50 came out at 3200 nM in experiment [1] and 3130 nM in experiment [2].

Turning to `Cc1cccc(-c2ccc(S(=O)(=O)NCCc3c[nH]c4ccccc34)cc2)c1`, the IC50 was 320 nM in experiment [1] and 450 nM in experiment [2].

For `CCCCCc1ccc(S(=O)(=O)NCCc2c[nH]c3ccc(-c4ccc[nH]4)cc23)cc1`, in experiment [2], the half-maximal inhibitory concentration (IC50) stood at 780 nM.

Consider `CCCCc1ccc(S(=O)(=O)NCCc2c[nH]c3ccccc23)cc1`, for which the IC50 was 4000 nM in experiment [1] and 3070 nM in experiment [2].

On to `CCCCNC(=O)c1ccc(S(=O)(=O)NCCc2c(-c3cc4ccccc4o3)[nH]c3ccccc23)cc1`, for which the IC50 in experiment [1] turned out to be 112 nM; in experiment [2], 42 nM.

For the compound `CCCCCc1ccc(S(=O)(=O)N2CCC(c3c[nH]c4ccccc34)C2)cc1` (stereo unspecified), the half-inhibitory concentration (IC50) in experiment [2] was > 10000 nM.

As for `COc1ccc(-c2[nH]c3ccccc3c2CCNS(=O)(=O)c2ccc(C)cc2)cc1`, the 50% inhibitory concentration (IC50) came out at 780 nM in experiment [1] and 110 nM in experiment [2].

Regarding `CCCCCc1ccc(S(=O)(=O)NCCc2c[nH]c3c(C)cccc23)cc1`, the IC50 in experiment [1] is 3300 nM.

For the compound `CCCCc1ccc(S(=O)(=O)NCCc2c(-c3ccc(OC)cc3)[nH]c3ccccc23)cc1`, the IC50 in experiment [2] is 110 nM.

`CC(C)(C)c1ccc(-c2ccc(S(=O)(=O)NCCc3c[nH]c4ccccc34)cc2)cc1`: the 50% inhibitory concentration (IC50) was 230 nM in experiment [1] and 270 nM in experiment [2].

`O=C(NC1CCCCC1)c1ccc(S(=O)(=O)NCCc2c(-c3cc4ccccc4o3)[nH]c3ccccc23)cc1`: the concentration for half-maximal inhibition (IC50) in experiment [1] was determined as 34 nM; in experiment [2], 12 nM.

For `CC1=C(CC/C(C)=C/CC/C(C)=C/Cc2cc(O)ccc2O)C(C)(C)CCC1` [JASPAQUINOL], the 50% inhibitory concentration (IC50) in experiment [2] was 300 nM.

Turning to `CCCCCc1ccc(S(=O)(=O)NC(C)Cc2c[nH]c3ccccc23)cc1` (stereo unspecified), the half-inhibitory concentration (IC50) in experiment [2] turned out to be 1600 nM.

Consider `CC(C)c1ccc(-c2ccc(S(=O)(=O)NCCc3c[nH]c4ccccc34)cc2)cc1`, for which the 50% inhibitory concentration (IC50) was 140 nM in experiment [1] and 280 nM in experiment [2].

For the compound `CN(CCO)C(=O)c1ccc(S(=O)(=O)NCCc2c(-c3cc4ccccc4o3)[nH]c3ccccc23)cc1`, the figures for the 50% inhibitory concentration (IC50) in experiment [1] and in experiment [2] were 4050 nM and 440 nM, respectively.

As to `O=S(=O)(NCCc1c[nH]c2ccccc12)c1ccc(-c2ccccc2)cc1`, the IC50 in experiment [1] is 4200 nM; in experiment [2], 3400 nM.

Consider `CN(C)CCN(C)C(=O)c1ccc(S(=O)(=O)NCCc2c(-c3cc4ccccc4o3)[nH]c3ccccc23)cc1`, for which the values for the IC50 in experiment [1] and in experiment [2] were 382 nM and 76 nM, respectively.

`CCCCCc1ccc(S(=O)(=O)NCCc2c[nH]c3cc(F)ccc23)cc1` registered an IC50 in experiment [1] of 2900 nM.

As for `CCCCc1ccc(-c2ccc(S(=O)(=O)NCCc3c[nH]c4ccccc34)cc2)cc1`, the IC50 in experiment [1] was 200 nM; in experiment [2], 530 nM.

Turning to `CCCCCc1ccc(S(=O)(=O)NCCc2c[nH]c3cc(C(=O)OC)ccc23)cc1`, the IC50 stood at 472 nM in experiment [1] and 236 nM in experiment [2].

Regarding `CCCCCc1ccc(S(=O)(=O)NCCc2c[nH]c3ccc(C)cc23)cc1`, the half-inhibitory concentration (IC50) in experiment [1] is 3900 nM.

With `Cc1ccc(S(=O)(=O)NCCc2c[nH]c3ccccc23)cc1`, the 50% inhibitory concentration (IC50) in experiment [1] and in experiment [2] was > 10000 nM in each case.

For `CC(C)Cc1ccc(-c2ccc(S(=O)(=O)NCCc3c[nH]c4ccccc34)cc2)cc1`, the half-inhibitory concentration (IC50) is 170 nM in experiment [1] and 910 nM in experiment [2].

With `CCCCCc1ccc(S(=O)(=O)NCCc2c(-c3cc4ccccc4o3)n(C)c3ccccc23)cc1`, the IC50 came to 1420 nM in experiment [1] and 143 nM in experiment [2].

Turning to `O=C(Nc1ccccc1)c1ccc(S(=O)(=O)NCCc2c(-c3cc4ccccc4o3)[nH]c3ccccc23)cc1`, the concentration for half-maximal inhibition (IC50) stood at 51 nM in experiment [1] and 15 nM in experiment [2].

Turning to `CCc1ccc(-c2ccc(S(=O)(=O)NCCc3c[nH]c4ccccc34)cc2)cc1`, the IC50 was 470 nM in experiment [1] and 260 nM in experiment [2].

Turning to `O=S(=O)(NCCc1c(-c2cc3ccccc3o2)[nH]c2ccccc12)c1ccc(Br)cc1`, the half-maximal inhibitory concentration (IC50) was 161 nM in experiment [1] and 30 nM in experiment [2].

`CCCCCc1ccc(S(=O)(=O)NCCc2c(-c3cccc(C)c3)[nH]c3ccccc23)cc1`: the IC50 in experiment [1] came to 58 nM; in experiment [2], 25 nM.

With `Cc1ccccc1-c1ccc(S(=O)(=O)NCCc2c[nH]c3ccccc23)cc1`, the IC50 turned out to be 460 nM in experiment [1] and 920 nM in experiment [2].

As for `CCCCCc1ccc(S(=O)(=O)NCCc2c(-c3cnc4ccccc4c3)[nH]c3ccccc23)cc1`, the IC50 worked out at 50 nM in experiment [1] and 13 nM in experiment [2].

Regarding `COc1ccc(-c2[nH]c3ccccc3c2CCNS(=O)(=O)c2ccc(-c3ccccc3)cc2)cc1`, the IC50 in experiment [1] worked out at 247 nM; in experiment [2], 27 nM.

With `CCCCCc1ccc(S(=O)(=O)NCCc2c(-c3ccc(C(F)(F)F)cc3)[nH]c3ccccc23)cc1`, the IC50 in experiment [1] is 132 nM; in experiment [2], 11 nM.

`O=S(=O)(NCCCc1c(-c2cc3ccccc3o2)[nH]c2ccccc12)c1ccc(-c2ccccc2)cc1`: the IC50 in experiment [1] stood at 17 nM; in experiment [2], 8 nM.
